Our source for the inhibition, IC50 and Activity values is ChEMBL document CHEMBL4814013, “Scaffold repurposing of fendiline: Identification of potent KRAS plasma membrane localization inhibitors” (Eur J Med Chem, 2021).

Calls of active or inactive are those of the source. The calls are words filed in the database; no cut-off is given here.

Data set [1] deals with MDCK. The data set can be described thus: Inhibition of ASM in dog MDCK cells co-expressing recombinant full length GFP-tagged LactC2 and mCherry-CAAX assessed as reduction in plasma membrane localization of LactC2 incubated for 48 hrs by confocal microscopic analysis. The class given is cell membranes. The note with it: Canis lupus familiaris. The gist of the method:
(§1)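 MDCK cells stably co-expressing mGFP-KRAS G12V or mGFP-LactC2 with mCherry-CAAX (HRAS 179–189 C181S/C184S) grown on coverslips in DMEM/10% FBS. Treated 48 h with 0.1% DMSO or graded drug, fixed in 4% paraformaldehyde, then quantitative confocal imaging. Mislocalization scored as the Manders fraction of mCherry-CAAX co-localizing with the GFP probe. IC50 and Emax from three independent experiments.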

The test system of data set [2] is Mus musculus. The data set can be described thus: In vivo inhibition of Ca2+ channel in nu/nu mouse xenografted with human MIA PaCa-2 cells harboring KRAS mutation assessed as blood vessel dialation in tumor at 1 to 5 mg/kg, ip administered once daily for 5 days with 2 days break by immunostaining. The class given is functional, organism-based. To be noted: dose 1-5 mg/kg, time 5.0 day. (In general: Xenograft models place foreign cells or tissue in a host animal.)

Data set [3] relates to Mus musculus. As to the kind of experiment: In vivo inhibition of KRAS signaling in nu/nu mouse xenografted with human MIA PaCa-2 cells harboring KRAS mutation assessed as decrease in ERK phosphorylation in tumor at 1 to 5 mg/kg, ip administered once daily for 5 days with 2 days break by immunohistochemistry. The data set is classed as functional, organism-based. The note with it: dose 1-5 mg/kg, time 5.0 day. The gist of the method:
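Paraffin tumor sections of 4–5 µm were deparaffinized and given heat antigen retrieval in 10 mM sodium citrate. Endogenous peroxidase was quenched and sections blocked in 2.5% normal goat serum. Primary antibody (pERK or cleaved caspase 3) applied overnight at 4 °C, biotinylated secondary 1:250 for 45 min at rt, then ABC reagent 30 min and DAB development. Rabbit IgG served as control.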

A short description of data set [4]: Antiproliferative activity against human MOH cells expressing KRAS mutant assessed as reduction in cell growth incubated for 72 hrs by CyQuant proliferation assay. The class given is functional, cell-based. The method in brief:
(§2)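 Cells seeded in 96-well plates; after 24 h fresh growth medium with 0.1% DMSO vehicle or drug added (highest dose 30 µM for cancer lines), grown 72 h at 37 °C, 5% CO2. Live cell number measured by CyQUANT fluorescence. IC50 from three independent experiments. MEFs were isogenic lines carrying oncogenic BRAF or KRAS.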

In data set [5] the test system is MEF. As to the kind of experiment: Antiproliferative activity against mouse MEF cells expressing KRAS G12V mutant assessed as reduction in cell growth incubated for 72 hrs by CyQuant proliferation assay. The class given is functional, cell-based. The gist of the method: as §2
In data set [6] the test system is MEF. The data set can be described thus: Cytotoxicity against mouse MEF cells expressing BRAF V600E mutant and wild type KRAS assessed as reduction in cell growth incubated for 72 hrs by CyQuant proliferation assay. The data set is classed as functional, cell-based. The gist of the method: as §2
Data set [7] can be described thus: Toxicity in nu/nu mouse xenografted with human MIA PaCa-2 cells assessed as effect on body weight at 1 to 5 mg/kg, ip administered once daily for 5 days with 2 days break. The data set is classed as organism-based. To be noted: in vivo, 120 h, dose 1-5 mg/kg, time 5 day.
Data set [8] deals with KLE. The data set can be described thus: Antiproliferative activity against human KLE cells expressing wild type KRAS assessed as reduction in cell growth upto 30 uM incubated for 72 hrs by CyQuant proliferation assay. The note with it: dose microM <=30, time 72.0 hrs. The data set is classed as functional, cell-based. The gist of the method: as §2
Data set [9] deals with MDCK. As to the kind of experiment: Inhibition of ASM in dog MDCK cells co-expressing recombinant full length mGFP-tagged KRAS G12V mutant and mCherry-CAAX assessed as reduction in plasma membrane localization of KRAS mutant at 1 uM incubated for 48 hrs followed by incubation with recombinant ASM in continued presence of compound for 60 mins by confocal microscopic analysis. The data set is classed as cell membranes. To be noted: Canis lupus familiaris, time 49.0 hrs. The method in brief: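 MDCK cells stably co-expressing mGFP-KRAS G12V and mCherry-CAAX seeded on glass coverslips and grown 48 h with or without compound. Medium then replaced with fresh medium containing 2 units/mL recombinant ASM, drug continued, for 60 min. Cells mounted in mowiol and imaged by confocal microscopy. Mislocalization scored by Manders coefficient.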

Data set [10] deals with Mus musculus. As to the kind of experiment: In vivo inhibition of ASM in nu/nu mouse xenografted with human MIA PaCa-2 cells harboring KRAS mutation assessed as increase in SM accumulation in tumor at 12.5 mg/kg, ip administered once daily for 5 days with 2 days break by GFP-lysenin staining based confocal laser microscopy. The class given is functional, organism-based. The note with it: time 5.0 day. The method in brief:
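Sections of MiaPaCa-2 xenograft tumors from i.p.-treated nu/nu mice (12.5 mg/kg) stained with GFP-tagged lysenin to detect sphingomyelin.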

Data set [11] in a line: Inhibition of ASM in dog MDCK cells co-expressing recombinant full length mGFP-tagged KRAS G12V mutant and mCherry-CAAX assessed as reduction in plasma membrane localization of KRAS mutant incubated for 48 hrs by confocal microscopic analysis. The data set is classed as cell membranes, Canis lupus familiaris. The gist of the method: as §1
For data set [12], the system named is NCI-H1975. As to the kind of experiment: Antiproliferative activity against human NCI-H1975 cells expressing wild type KRAS assessed as reduction in cell growth incubated for 72 hrs by CyQuant proliferation assay. The data set is classed as functional, cell-based. To be noted: NCI-H1975, 72 h. The method in brief: as §2
The nature of data set [13]: Antiproliferative activity against human MPANC96 cells expressing KRAS mutant assessed as reduction in cell growth incubated for 72 hrs by CyQuant proliferation assay. The data set is classed as functional, cell-based. To be noted: MPANC96, 72 h. The gist of the method:
as §2

Data set [14] has as its system MEF. The data set can be described thus: Antiproliferative activity against mouse MEF cells expressing KRAS G12D mutant assessed as reduction in cell growth incubated for 72 hrs by CyQuant proliferation assay. The class given is functional, cell-based. The gist of the method:
as §2

Data set [15] has as its system ESS-1. As to the kind of experiment: Antiproliferative activity against human ESS-1 cells expressing wild type KRAS assessed as reduction in cell growth upto 30 uM incubated for 72 hrs by CyQuant proliferation assay. The note with it: dose microM <=30, time 72.0 hrs. The class given is functional, cell-based. The gist of the method: as §2
In data set [16] the test system is Caenorhabditis elegans. As to the kind of experiment: In vivo inhibition of KRAS signaling in Caenorhabditis elegans lin-1 L1 harboring let60 […] mutant assessed as reduction in multi-vulva phenotype measured after 4 to 5 days culturing in buffer containing Escherichia coli OP50 by DIC/Nomarski microscopic analysis. The class given is functional, organism-based. The note with it: dose 0.1-30 µM, time 4-5 day. The gist of the method: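 let-60 (n1046) or lin-1 L1 larvae cultured in M9 buffer with E. coli OP50 plus DMSO vehicle or compound at 0.1, 0.3, 1, 3, 10 or 30 µM. After 4–5 days, adults were scored for multi-vulva by DIC/Nomarski microscopy.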

The subject of data set [17] is SK-CO-1. The data set can be described thus: Antiproliferative activity against human SK-CO-1 cells expressing mutant KRAS assessed as reduction in cell growth incubated for 72 hrs by CyQuant proliferation assay. The class given is functional, cell-based. To be noted: SK-CO-1, 72 h. The gist of the method:
as §2

Data set [18] has as its system BXPC-3. As to the kind of experiment: Antiproliferative activity against human BXPC-3 cells expressing wild type KRAS assessed as reduction in cell growth incubated for 72 hrs by CyQuant proliferation assay. The data set is classed as functional, cell-based. To be noted: BXPC-3, 72 h. The gist of the method: as §2
The test system of data set [19] is Ishikawa. As to the kind of experiment: Antiproliferative activity against human Ishikawa cells expressing wild type KRAS assessed as reduction in cell growth incubated for 72 hrs by CyQuant proliferation assay. The class given is functional, cell-based. The gist of the method:
as §2

Data set [20] deals with MDCK. As to the kind of experiment: Cytotoxicity against dog MDCK cells at 30 uM. The class given is functional, cell-based. The note with it: Canis lupus familiaris.
In data set [21] the test system is MDCK. As to the kind of experiment: Reduction in expression of human GFP-tagged ASM transfected in dog MDCK cells at 5 uM incubated for 48 hrs by western blot analysis. The class given is functional, cell-based. The note with it: Canis lupus familiaris. The method in brief:
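SMPD1-GFP-expressing MDCK cells treated 48 h with 5 µM compound, washed in cold PBS and lysed in Tris pH 7.5 buffer with NaF, EGTA, DTT, vanadate, 1% NP40 and protease inhibitors. 20 µg of protein resolved by SDS-PAGE and immunoblotted. Signals detected by enhanced chemiluminescence and quantified by densitometry.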
(A western blot detects proteins with antibodies after separation by electrophoresis.)

Data set [22] concerns NCI-H522. The data set can be described thus: Antiproliferative activity against human NCI-H522 cells expressing wild type KRAS assessed as reduction in cell growth incubated for 72 hrs by CyQuant proliferation assay. The class given is functional, cell-based. To be noted: NCI-H522, 72 h. The method in brief:
as §2

By IC50 is commonly meant the midpoint of a concentration-inhibition curve. Take `COc1ccc([C@@H](C)N(CC=C(c2ccccc2)c2ccccc2)CCN2CCCC2)cc1`: the inhibition result in data set [1], in data set [3], in data set [10] and in [21] was “Active” throughout. In addition, the inhibition entry in data set [2] and in data set [9] was “inactive” each time. For the same compound, the half-inhibitory concentration (IC50) in data set [4] is 3.6 µM; in data set [5], 2.6 µM; in [6] it was 8.5 µM; in data set [11], 0.3 µM; in data set [12], above 30 µM; in data set [13] it was 3.8 µM. The half-maximal inhibitory concentration (IC50) in data set [14] turned out to be 3.9 µM; in data set [17], 3 µM; in [18], 5.5 µM; in data set [19] it was 17.3 µM; in [22], 27.3 µM. Further, in [7], the Activity entry was “Non-Toxic”. Also, the result in data set [8] and in [15] was inactive. Besides, the inhibition result in [16] is “Dose-Dependent Effect”. In [20], the outcome was Active.

Turning to `COc1ccc([C@@H](C)N(CC=C(c2ccccc2)c2ccccc2)CCCN2CCN(C)CC2)cc1`, the inhibition entry in data set [1] and in [3] was “Active” in each case. In addition, the inhibition entry in [2], in [9], in data set [10] and in data set [21] was “inactive” each time. Moreover, the IC50 is 3.8 µM in data set [4]; 2.9 µM in data set [5]; 7.9 µM in data set [6]; 0.02 µM in [11]; above 30 µM in [12]; 4.2 µM in data set [13]. The 50% inhibitory concentration (IC50) is 2.4 µM in data set [14]; 3.5 µM in data set [17]; 5.3 µM in [18]; 11 µM in data set [19]; 23.5 µM in data set [22]. For the same compound, the Activity result in data set [7] was “Non-Toxic”. The outcome in data set [8] and in [15] was inactive. In data set [16], the inhibition entry was “Dose-Dependent Effect”. In addition, the outcome in data set [20] was Active.
